The nature of series [1]: Antiprion activity against sheep RML prion protein-infected in mouse ScN2a-cl3 cells assessed as reduction of PrPSc level after 5 days by ELISA. The format is cell-based. The settings on record: Ovis aries, N2a-cl3, 120 h. A digest of the protocol:
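RML prion-infected murine neuroblastoma ScN2a-cl3 cells. PrPSc levels were measured by ELISA, and EC50 was derived from 3 tests. Cell viability was run alongside each EC50 measurement in the same cells using calcein-AM fluorescence, to exclude cytotoxicity.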
Background: In an ELISA, binding on a coated surface is turned into a signal by an enzyme label.

For another series, the system named is Plasma. The series is described as follows: (§1) Cmax in wild type FVB mouse plasma at 10 mg/kg, po by LC-MS analysis. The format is ADME, organism-based. Also noted: dose 10 mg/kg, route oral. Conditions: in vivo.
In another series the test system is Liver microsomes. The series is described as follows: Metabolic stability in human liver microsomes assessed as half life by LC-MS analysis. The format is ADME, Microsome. In general terms: Microsomes from liver hold many membrane-bound enzymes, among them those of drug oxidation.
Series [2] can be described thus: AUC (0 to 6 hrs) in wild type FVB mouse plasma at 10 mg/kg, po by LC-MS analysis. It is filed as ADME, organism-based. Also noted: time < 6 hr, dose 10 mg/kg, route oral.
Series [3] is described as follows: Cytotoxicity against mouse ScN2a-cl3 cells assessed as cell viability after 5 days by calcein cell viability assay. It is filed as cell-based. Conditions: n2a-cl3, 120 h, read-out: LC50 (the source's name). A digest of the protocol: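 Viability of RML prion-infected ScN2a-cl3 cells was read with the fluorescent probe calcein-AM. It was run alongside each PrPSc ELISA EC50 measurement to rule out cytotoxicity, and LC50 was derived from 3 tests.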

The test system of the next series is Brain. The series is described as follows: (§2) AUC (0 to 6 hrs) in wild type FVB mouse brain at 10 mg/kg, po by LC-MS analysis. It is filed as ADME, organism-based. Also noted: time < 6 hr, dose 10 mg/kg, route oral. Conditions: in vivo, 6 h.
Series [4] is described as follows: Cmax in wild type FVB mouse brain at 10 mg/kg, po by LC-MS analysis. The format is ADME, organism-based. Also noted: dose 10 mg/kg, route oral.
A further series concerns Liver. The series is described as follows: Metabolic stability in mouse liver microsomes assessed as half life by LC-MS analysis. The format is ADME, Microsome.
For another series, the system named is N2a-cl3. Kind of series: Antiprion activity against sheep RML prion protein-infected in mouse ScN2a-cl3 cells assessed as reduction of PrPSc level after 5 days by ELISA relative to control. It is filed as cell-based. Also noted: concentration or dose not given beside the values. The settings on record: Ovis aries, dose or concentration not given here.
Series [5] is described as follows: as §1. It is filed as ADME, organism-based. Also noted: dose 10 mg/kg, route oral. Conditions: FVB, plasma.
A short description of series [6]: as §2. The format is ADME, organism-based. Also noted: time < 6 hr, dose 10 mg/kg, route oral. The settings on record: FVB, brain.

A word on the EC50: it is the midpoint of the concentration-response curve. The term Cmax denotes the peak of the concentration-time curve. One may read the AUC(0-t) as exposure summed from dosing to a finite time, without extrapolation to infinity. In general, AUC refers to concentration integrated over time. For orientation: inhibition means the share of the control response that was lost under treatment.

A value given as a limit tells only on which side of the number the result lay.

Regarding `COc1ccccc1N1CCN(Cc2cccnc2)CC1`, the EC50 in series [1] is more than 32 µM.
As to `c1cncc(CN2CCN(c3ccc(-c4nc5ccccc5s4)cc3)CC2)c1`, the Cmax in the series on Plasma came out at 600 nM; in series [4], 3000 nM. Also, the values for the t1/2 in the series with Liver microsomes and in the series with Liver were 34.3 min and 17.3 min, respectively. This compound came in with an exposure AUC(0-t) at 6 h in series [2] of 2.7 µM·h. The CC50 in [3] was more than 10 µM. This compound also showed an AUC in the series on Brain of 14.4 µM·h. Moreover, the EC50 in series [1] is 0.4 µM.
Regarding `COc1ccc(N2CCN(Cc3ccc(Br)o3)CC2)cc1`, the inhibition in the series with N2a-cl3 came out at 6%.
As for `COc1ccc(N2CCN(Cc3cccnc3)CC2)cc1`, the inhibition in the series with N2a-cl3 was 10%. Moreover, the EC50 in series [1] was more than 32 µM.
Regarding `c1cncc(CN2CCN(c3ccc(-c4ncco4)cc3)CC2)c1`, in series [3], the CC50 is more than 10 µM. Also, the EC50 in series [1] is more than 10 µM.
Regarding `Cc1ccc(CN2CCN(c3ccc(-c4ncco4)cc3)CC2)o1`, the CC50 in series [3] was more than 10 µM. For the same compound, the EC50 in [1] is more than 10 µM.
`COc1ccc(CN2CCN(c3ccc(-c4nc5ccccc5o4)cc3)CC2)cn1`: the Cmax was found to be 700 nM in series [5] and 1600 nM in series [4]. Also, the t1/2 is listed as more than 60 min with Liver microsomes and 25.2 min with Liver. The AUC(0-t) at 6 h was 1.1 µM·h in series [2] and 3 µM·h in series [6]. The CC50 in series [3] is more than 10 µM. Also, in series [1], the EC50 was found to be 1.1 µM.
For the compound `Clc1cccc(N2CCN(Cc3ccccc3)CC2)c1`, in the series on N2a-cl3, the inhibition worked out at 7%.
For `c1ccc(N2CCN(Cc3cccnc3)CC2)cc1`, the inhibition with N2a-cl3 was 4%.
In the case of `COc1cccc(N2CCN(Cc3cccnc3)CC2)c1`, the EC50 in [1] is more than 32 µM.
In the case of `c1csc(CN2CCN(c3ccc(-c4ncco4)cc3)CC2)c1`, the CC50 in series [3] was more than 10 µM. In addition, in series [1], the EC50 is more than 10 µM.
For the compound `Fc1ccccc1N1CCN(Cc2cccnc2)CC1`, the EC50 in [1] is more than 32 µM.
As to `CC(=O)c1ccc(N2CCN(Cc3ccco3)CC2)cc1`, in the series with N2a-cl3, the inhibition was 96%.
`CC(=O)c1ccc(N2CCN(Cc3cccnc3)CC2)cc1`: the inhibition in the series on N2a-cl3 worked out at 73%.
`Cc1ccc(CN2CCN(c3ccc(-c4nc5ccccc5o4)cc3)CC2)o1`: the CC50 in [3] is more than 10 µM. Also, in series [1], the EC50 turned out to be 3.3 µM.
As to `Clc1cccc(N2CCN(Cc3ccco3)CC2)c1`, in the series with N2a-cl3, the inhibition is 6%.
As for `CC(=O)c1ccc(N2CCN(Cc3cccs3)CC2)cc1`, the inhibition in the series on N2a-cl3 was determined as 91%. The EC50 in series [1] came to 1.95 µM.
With `Clc1ccc(N2CCN(Cc3ccc(Br)s3)CC2)cc1`, the inhibition with N2a-cl3 was determined as 12%.
For `c1ccc(CN2CCN(c3ccccc3)CC2)cc1`, the inhibition in the series on N2a-cl3 came out at 5%.
On the same count and under the same terms, the same measure for `Clc1ccc(N2CCN(Cc3cccnc3)CC2)cc1`: 0%.
Turning to `Fc1ccc(N2CCN(Cc3cccnc3)CC2)cc1`, the inhibition with N2a-cl3 was determined as 27%. In addition, the EC50 in series [1] is more than 32 µM.
Turning to `COc1ccc(N2CCN(Cc3cccs3)CC2)cc1`, the inhibition in the series on N2a-cl3 stood at 16%.
The same measure, in the same setting: the same measure for `Clc1ccc(N2CCN(Cc3ccco3)CC2)cc1`: 13%.
As to `CC(=O)c1ccc(N2CCN(Cc3ccccc3)CC2)cc1`, the inhibition in the series on N2a-cl3 worked out at 94%. Moreover, the EC50 in [1] was 0.71 µM.
On to `Clc1cccc(N2CCN(Cc3cc(Br)cs3)CC2)c1`, for which the inhibition in the series with N2a-cl3 is 34%.
As for `Fc1ccc(CN2CCN(c3ccc(-c4nc5ccccc5o4)cc3)CC2)cn1`, the figures for the t1/2 with Liver microsomes and with Liver were 43.6 min and 7.3 min, respectively. The compound further gave an AUC(0-t) at 6 h in [2] of 1.2 µM·h. In series [3], the CC50 was more than 10 µM. The same compound displayed an AUC in the series with Brain of 1.3 µM·h. Moreover, the EC50 in series [1] came to 0.4 µM. Further, the highest level in series [4] (Cmax) was 400 nM.
For the compound `c1cncc(CN2CCN(c3ccc(-c4nc5ccccc5o4)cc3)CC2)c1`, the Cmax came to 900 nM in series [5] and 3600 nM in series [4]. The t1/2 stood at 50.2 min in the series on Liver microsomes and 9.2 min with Liver. The compound further came in with an AUC(0-t) at 6 h in series [2] of 4.2 µM·h. Moreover, the CC50 in series [3] was more than 10 µM. Moreover, the AUC in the series with Brain was 14.2 µM·h. Moreover, the EC50 in series [1] is 0.3 µM.
Regarding `Clc1cccc(N2CCN(Cc3cccnc3)CC2)c1`, the inhibition in the series with N2a-cl3 was 4%. The EC50 in [1] was more than 32 µM.
As to `Cc1ccc(CN2CCN(c3ccc(-c4nc5ccccc5o4)cc3)CC2)cn1`, the CC50 in series [3] was more than 10 µM. In [1], the EC50 was more than 10 µM.
`CC(=O)c1ccc(N2CCN(Cc3ccc(C)o3)CC2)cc1`: the inhibition in the series with N2a-cl3 is 78%. Further, the EC50 in [1] worked out at 4.62 µM.
For `COc1ccc(N2CCN(Cc3ccccc3)CC2)cc1`, in the series on N2a-cl3, the inhibition was found to be 7%.
As to `Clc1ccc(N2CCN(Cc3ccccc3)CC2)cc1`, the inhibition in the series on N2a-cl3 came out at 6%.
`c1csc(CN2CCN(c3ccc(-c4nc5ccccc5o4)cc3)CC2)c1`: the CC50 in series [3] was more than 10 µM. For the same compound, the half-maximal effective concentration (EC50) in series [1] worked out at 4.2 µM.
With `CC(=O)c1ccc(N2CCN(Cc3sccc3C)CC2)cc1`, the inhibition with N2a-cl3 is 78%.
For `Fc1ccc(N2CCN(Cc3ccccc3)CC2)cc1`, in the series on N2a-cl3, the inhibition is 7%.

(Values after ChEMBL document CHEMBL2331469, “Discovery and Preliminary SAR of Arylpiperazines as Novel, Brainpenetrant Antiprion Compounds” (ACS Med Chem Lett, 2013).)
